Screening results (PubChem BioAssay)
PAFAH1B3 inh: PAFAH1B3 enzyme inhibitors, primary screen, biochemical, fluorescence polarization, human; recombinant PAFAH1B3, FP-rhodamine probe; inhibition, % at 3.39 µM; 340,000 compounds, 0.28% hits;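 active means inhibition above the screen-wide average of all tested compounds plus 3 SD, cut at about 25% in these data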;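 further: 0% = enzyme with DMSO only and 100% = wells lacking PAFAH1B3 protein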
PAFAH1B2 FP inh: PAFAH1B2 enzyme inhibitors, primary screen, biochemical, fluorescence polarization, human. Platelet-activating factor acetylhydrolase IB subunit alpha2 (Homo sapiens), P68402. recombinant PAFAH1B2, FP-rhodamine activity probe. inhibition, % at 3.39 µM. 340,000 compounds, 1.2% hits;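 active means inhibition above the mean of all tested compounds plus 3 SD, cut at about 24% in these data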;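 further: 0% = enzyme with DMSO and 100% = wells lacking PAFAH1B2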
PAFAH2 inh: PAFAH2 enzyme inhibitors, primary screen, biochemical, fluorescence polarization, human; Platelet-activating factor acetylhydrolase 2, cytoplasmic (Homo sapiens), Q99487; recombinant PAFAH2, FP-rhodamine activity probe; inhibition, % at 3.39 µM; 340,000 compounds, 0.99% hits; AID 492956, 2010;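 active means inhibition above the mean over all tested compounds plus 3 SD, cut at about 30% in these data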;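 further: inhibitors block probe labeling of enzyme so polarization drops; 0% = enzyme with DMSO and 100% = wells lacking PAFAH2 protein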
TDP2 inh: human TDP2 enzyme inhibitors, primary screen, biochemical, epi absorbance, recombinant enzyme; 370,000 compounds, 0.34% hits; Tyrosyl-DNA phosphodiesterase 2 (Homo sapiens), O95551; T5PNP hydrolysis, p-nitrophenol absorbance 415 nm; inhibition, % at 12.8 µM;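 active means inhibition above the mean of all tested compounds plus 3 SD, set per campaign, cut at about 25% in these data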;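 further: 0% = DMSO with enzyme and 100% = buffer with substrate but no TDP2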
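Test system: human TDP2 enzyme; Input: 120 nM TDP2 per well; Buffer or medium: Mg2+-containing Tris-HCl buffer, pH 7.5; Reagent: 5 mM T5PNP; Dosing: 12.8 µM single point, 1% DMSO; Incubation: reaction 2 h, 37 °C; Detection: p-Nitrophenol epi absorbance; Read-out: % inhibition relative to enzyme-containing and enzyme-free wells; Replicates: single well per compound.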
Apaf1 inhib: inhibitors of human Apaf-1 apoptosome, primary screen, biochemical, DEVD-Rh110 fluorescence, uHTS. Apoptotic protease-activating factor 1 (Homo sapiens), O14727. reconstituted apoptosome caspase-3 activity. inhibition, % at 20 µM. 330,000 compounds, 0.71% hits; active means inhibition of at least 40% at 20 µM;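 further: plate controls were DMSO wells for no effect and DEVD-CHO caspase inhibitor wells for full effect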
Target sequence (O14727 whole entry, looked up): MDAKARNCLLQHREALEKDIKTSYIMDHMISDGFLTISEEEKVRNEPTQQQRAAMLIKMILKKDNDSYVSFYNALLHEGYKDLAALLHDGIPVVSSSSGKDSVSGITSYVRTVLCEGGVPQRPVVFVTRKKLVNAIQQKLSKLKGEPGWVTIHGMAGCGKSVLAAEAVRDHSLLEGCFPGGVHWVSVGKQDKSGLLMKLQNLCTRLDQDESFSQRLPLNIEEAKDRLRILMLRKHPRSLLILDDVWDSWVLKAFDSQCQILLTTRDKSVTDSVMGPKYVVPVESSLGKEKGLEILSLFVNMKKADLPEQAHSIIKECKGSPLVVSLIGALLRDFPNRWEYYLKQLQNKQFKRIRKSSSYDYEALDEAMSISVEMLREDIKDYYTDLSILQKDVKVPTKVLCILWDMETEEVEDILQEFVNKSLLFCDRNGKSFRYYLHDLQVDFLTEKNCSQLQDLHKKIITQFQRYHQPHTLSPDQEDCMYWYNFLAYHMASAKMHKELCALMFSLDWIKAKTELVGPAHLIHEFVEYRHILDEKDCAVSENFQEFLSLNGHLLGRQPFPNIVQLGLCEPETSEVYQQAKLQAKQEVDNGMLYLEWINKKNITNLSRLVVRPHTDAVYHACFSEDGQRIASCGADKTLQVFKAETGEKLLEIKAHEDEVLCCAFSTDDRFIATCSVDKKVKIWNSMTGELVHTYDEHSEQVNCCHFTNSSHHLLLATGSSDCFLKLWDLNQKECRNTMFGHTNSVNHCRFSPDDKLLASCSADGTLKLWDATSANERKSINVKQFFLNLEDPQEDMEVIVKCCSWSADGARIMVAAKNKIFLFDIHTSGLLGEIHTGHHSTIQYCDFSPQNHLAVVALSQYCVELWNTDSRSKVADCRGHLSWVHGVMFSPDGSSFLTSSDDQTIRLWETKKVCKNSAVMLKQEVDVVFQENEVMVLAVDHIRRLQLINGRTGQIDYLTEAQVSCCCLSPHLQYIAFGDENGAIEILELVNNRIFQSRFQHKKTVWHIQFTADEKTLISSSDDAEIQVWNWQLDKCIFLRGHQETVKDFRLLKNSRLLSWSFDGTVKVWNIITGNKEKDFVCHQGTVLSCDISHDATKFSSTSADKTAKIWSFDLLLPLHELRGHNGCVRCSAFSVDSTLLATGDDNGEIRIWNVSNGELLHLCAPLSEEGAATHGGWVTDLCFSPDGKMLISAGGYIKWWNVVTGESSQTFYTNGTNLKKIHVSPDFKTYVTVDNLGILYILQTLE
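Material: cell-free apoptosome with Apaf-1, procaspase-3 and caspase-9; Buffer or medium: Hepes pH 7.5 with detergent and BSA; Reagent: cytochrome c trigger plus (Z-DEVD)2-Rh110 caspase-3 substrate; Times: compound with Apaf-1, dATP, procaspase-3 30 min, then 50 min reaction, room temperature; Technique: Rh110 fluorescence intensity.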
* = called active by the depositor. Shown are actives, neighbours in structure and some others; about 2.3% of the full set was active somewhere.

What do the screens show for `CC(=O)Oc1c(I)cc(I)cc1C(=O)Nc1ccc(Cl)cc1`?
PAFAH1B3 inh: 10; PAFAH1B2 FP inh: 25*; PAFAH2 inh: 3; TDP2 inh: -2; Apaf1 inhib: 27

Results for CCN(CC)CCOc1ccc(/C(=C(\Cl)c2ccccc2)c2ccccc2)cc1 ?
PAFAH1B3 inh: 3; PAFAH1B2 FP inh: 0; PAFAH2 inh: 3; TDP2 inh: -2; Apaf1 inhib: 66*

How did O=C(COC(=O)C12CC3CC(CC(Br)(C3)C1)C2)Nc1c(F)cccc1F do in these assays?
PAFAH1B3 inh: 14; PAFAH1B2 FP inh: 35*; PAFAH2 inh: 11; TDP2 inh: -1; Apaf1 inhib: 8

What do the screens show for `COc1ccccc1CNC(=O)COC(=O)c1ccncc1`?
PAFAH1B3 inh: 11; PAFAH1B2 FP inh: 8; PAFAH2 inh: 6; TDP2 inh: -7; Apaf1 inhib: 1

What do the screens show for `CN(c1ccc(Cl)cc1)S(=O)(=O)c1nnc(NC(=O)C(C)(C)C)s1`?
PAFAH1B3 inh: 9; PAFAH1B2 FP inh: 28*; PAFAH2 inh: -2; TDP2 inh: -6; Apaf1 inhib: 8

How did Oc1c(N=Nc2nn[nH]n2)ccc2ccccc12 do in these assays?
TDP2 inh: 26*

Results for Cc1ccc(N=Nc2ccc3ccccc3c2O)cc1 ?
PAFAH1B3 inh: 52*; PAFAH1B2 FP inh: 86*; PAFAH2 inh: 35*; TDP2 inh: 1; Apaf1 inhib: 3

How did CCOC(=O)C1CCCN(c2cc(NCCCO)c([N+](=O)[O-])c3nonc23)C1 (stereo not drawn) do in these assays?
TDP2 inh: -12; Apaf1 inhib: 40*

Results for CNc1ccc(/C=C(\CCC(=O)O)c2nc3ccccc3s2)cc1[N+](=O)[O-] ?
PAFAH1B3 inh: -2; PAFAH1B2 FP inh: 96*; PAFAH2 inh: 15; TDP2 inh: 14; Apaf1 inhib: 15

Results for Cc1ccc(S(=O)(=O)Nc2ccc(Cl)cc2C(=O)c2ccc(F)cc2)cc1 ?
PAFAH1B3 inh: 5; PAFAH1B2 FP inh: 43*; PAFAH2 inh: 5; TDP2 inh: -1; Apaf1 inhib: 23

What do the screens show for `CCn1c(=O)n(CC(=O)N2CCC(C)CC2)c(=O)c2ccccc21`?
TDP2 inh: 5

What do the screens show for `CN(CC(=O)NCc1ccc(F)cc1)CC(=O)Nc1ccc(Cl)c(C(F)(F)F)c1`?
PAFAH1B3 inh: -2; PAFAH1B2 FP inh: 6; PAFAH2 inh: -3; TDP2 inh: 1; Apaf1 inhib: 21

How did O=C(CSc1nnc(-c2ccccc2)n1-c1ccc(Cl)cc1)Nc1cccc2ccccc12 do in these assays?
TDP2 inh: 8

Results for Cc1ccc(S(=O)(=O)NCCc2cc3ccc(C)cc3[nH]c2=O)cc1 ?
PAFAH1B3 inh: -1; PAFAH1B2 FP inh: 27*; PAFAH2 inh: -14; TDP2 inh: 21; Apaf1 inhib: 1

Results for COc1ccc(-n2c(SCC(=O)c3ccc4ccccc4c3)nnc2-c2ccccc2)cc1 ?
TDP2 inh: 1

How did C=CC[C@H]1c2ccccc2[C@H]2N3N=Cc4ccccc4[C@H]3[C@H](CCCC)C(=O)N2N1C(=O)NCc1ccccc1 do in these assays?
TDP2 inh: 5

Results for O=C1c2ccccc2C(=O)N1SC1CCCCC1 ?
PAFAH1B3 inh: 5; PAFAH1B2 FP inh: 3; PAFAH2 inh: -8; TDP2 inh: -1; Apaf1 inhib: 10

Results for O=[N+]([O-])c1cc(-c2csc(NCCc3nc4cc(C(F)(F)F)ccc4n3CCCO)n2)ccc1Cl ?
PAFAH1B3 inh: -1; PAFAH1B2 FP inh: 32*; PAFAH2 inh: -4; TDP2 inh: -9; Apaf1 inhib: -3
